Measurements: the EternaBench riboswitch data

System: MS2 coat protein
Assay: apparent Kd, MS2 coat protein; higher = weaker binding; RNA-MaP array; FMN 200 µM where present
Outline: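 The apparent Kd comes from binding curves fitted cluster by cluster, filtered, and summarised as a median. Those curves followed SNAP-549-labelled MS2 coat protein from 0.7 or 1.5 nM, doubling to 3 µM, on Illumina sequencing-chip clusters where stalled E. coli RNA polymerase had transcribed the designs, without and then with constant ligand. The buffer was 100 mM Tris-HCl pH 7.5, 80 mM KCl, 4 mM MgCl2, BSA, DTT, yeast tRNA and Tween-20, and green signal was normalised to red-channel RNA signal and control-cluster median Fmax.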

[1] = designed as: OFF switch for flavin mononucleotide, no ligand
[2] = ligand present: flavin mononucleotide, designed as: OFF switch for flavin mononucleotide
[3] = designed as: ON switch for flavin mononucleotide, no ligand
[4] = ligand present: flavin mononucleotide, designed as: ON switch for flavin mononucleotide

Sequence	apparent Kd [1]	apparent Kd [2]	apparent Kd [3]	apparent Kd [4]
AAGACUAGAGGAUAUACAUGAGGAUCACCCAUGUAACUGUCAGAAAACUGACGGAGAUGUAGAAGGCUAGUCAA	17.7 nM	34.7 nM	–	–
CGAGAUCUUGAGAAGGCAUAAUAUAUAAUACCACAUGUUUACAUGAGGAUCACCCAUGUUACCUAUGAGGAUAUCAGGAUUUCG	18.5 nM	16.1 nM	–	–
UGGGCGAGCCCAGUACUCACACAUGAGGAUCACCCAUGUGACGAGGAUAUAGACAGCGAUGCGUGCUAGAAGGCGUCACGGUAG	10.9 nM	35.3 nM	–	–
GAAUAACAUGAGGAUCACCCAUGUGAUUCGCAUGUAGGAUAUGGGCACGCGCCCGCGUGUCCAGAAGGACAGGCUA	–	–	154 nM	130 nM
GGAAAUCAUGUAGGAUAUGCAUGGCGAAGCUACGCAGAAGGACAUGAGGAUCACCCAUGUUAUAGCGUCCGAGUAAGGAUGCAA	42.1 nM	123 nM	–	–
UGUACCGUUGGAACGCGUCGAGUACAUGAGGAUCACCCAUGUCAGGAUAUGUGGCGGAAGGUAGCACAGAAGGGACAUAGAAAA	30.1 nM	86.7 nM	–	–
AGCGCGGUCCACUUGGACGCCUACGAGGAUAUCCUGUCACAUGAGGAUCACCCAUGUAGGCACAUGGAGAAGGCGUAGAAAUCA	–	–	60.9 nM	7.22 nM
UGAAAGCUAGGAUAUACAUGAGGAUCACCCAUGUACCGGCUUGGCCCUGGUCCAAAGUGUAGAAGGAGCACGCC	28.2 nM	50.3 nM	–	–
GCGUUGAACGAGAAGGCCACUACAUGAGGAUCACCCAUGUCGUGGAGUAUUGGAGGAUAUCGAUCGGCGUCUCAUGAGGACAUA	5.34 nM	5.62 nM	–	–
CCGCAAAUGUAGGAUAUCGUAUCGGAUACGAUACGAGAAGGGCAUACAUGAGGAUCACCCAUGUGUCCUAGCGG	14.6 nM	15.7 nM	–	–
GUCAGCUCGUGAGGAUAUACAUCACUGCUUCGGCAGUGUAUUAAGAUCACAUGAGGAUCACCCAUGUAGAAGGCACGAGCUGAU	42.5 nM	620 nM	–	–
UAUUACCUAGGAUAUACAUGAGGAUCACCCAUGUCACGGGUCAACUUGUCCUAUGCGUGUAGAAGGAGGGACCC	19.8 nM	21.3 nM	–	–
AGUGUCAUCGAGAAGGACACGGACAUGAGGAUCACCCAUGUUCCAUGUUGUAGGAUAUCGAUGAUACAGCUACGUUUCGUAGCA	–	–	5.01 nM	4.5 nM
AUAUCCUAGAUAGGAUAUACUGAGGUUGAAUGGGUAGAAGGAUCGUUAGGGUAGACUACAUGAGGAUCACCCAUGUUGUUUAUU	–	–	43.1 nM	40.1 nM
ACAGAGGCUGACAUGAGGAUCACCCAUGUUAGAUUGUUAUGUCAGGAUAUUAUCUCGCAACGAGAUAAGAAGGGACCCUCUGUG	–	–	37.5 nM	7.98 nM
AAAUCGGUAGAGGAUAUUGUACAGGAAACGGUGCGAGAAGGUUGCACAUGAGGAUCACCCAUGUUUAGUUGCGA	34.9 nM	34 nM	–	–
AAGAAACAUGAGGAUCACCCAUGUCACCUCACACGAGGAUAUCUGAAUCGAUUAGAUUACGGAGAAGGCGUGAGAA	–	–	30.2 nM	18.3 nM
AAAAAGUCAGGAUAUCGUAGAAAAAUAUAAAUAAGAAAGUACGAGAAGGGACAUGAGGAUCACCCAUGUAAAAA	33.1 nM	36.9 nM	–	–
UGAAAUCAUGUAGGAUAUGCAUGGCGAAGCUACGCAGAAGGACAUGAGGAUCACCCAUGUUAUAGCUACCCAGUUCGGUGGCAC	46 nM	136 nM	–	–
UUAUUGUGAGGAUAUCAGGUGUGCUAGCGUACUGGUACAUCUGAGAAGGCACAUGAGGAUCACCCAUGUUCCUU	14.3 nM	37.3 nM	–	–
UGUUUUUAUGUAAGGAUAUGGGUUUGGUUGCGGGCUUAGAAGGUACAUGAGGAUCACCCAUGUAUUUUGUGCAU	31.6 nM	35.5 nM	–	–

Sequence	apparent Kd [1]	apparent Kd [2]	apparent Kd [3]	apparent Kd [4]
AAGAAGUGAGGAUAUCGAAGACAAAAAAAAAAAAAGUCGAACGAGAAGGCACAUGAGGAUCACCCAUGUAAGAA	30.2 nM	33.4 nM	–	–
AGAAACUACGAGAAGGACAUGUAAAAUGCCGCAAACAUGAGGAUCACCCAUGUAGGAUAUCGUAGUUUCAGGAUCGUGAGAUCA	6.59 nM	18.1 nM	–	–
UGGUACAUGGGAGGAUAUAGGUUGAUAACAUGAGGAUCACCCAUGUUAAAUAAGCCGAGAGGCUACUAGAAGGCCCAUGUACCU	–	–	4.73 nM	4.75 nM
CGUAUUAUUCAGAAGGCACUUCUCAUGUUACAUGAGGAUCACCCAUGUUUGUGAGGAUAUGAAUAUAGUUGUUGGUGUAUUAUA	7.25 nM	8.59 nM	–	–
GAGCGAAAGCUCAAUGUCGAUAGCAGAAGGACAUGAAAACAUGAAAUAACAUGAGGAUCACCCAUGUAGGAUAUGCUAUCGACU	17.9 nM	279 nM	–	–
AAGUGCCUGUCGAUGCUCGACAUGAGGAUCACCCAUGUACAGCAGGAUAUGCAGAACUACCUCGUGCAGAAGGGCUGUACCAAU	97.1 nM	80.1 nM	–	–
GUAGCUAUCGGAGGAUAUUCAUAGCCGAAAGGCACAUGAGGAUCACCCAUGUGGCGAAAGCCUUGGGAGAAGGCCGAUAGCUAC	–	–	270 nM	18.7 nM
AUCCGACAUGAGGAUCACCCAUGUCAGGAUAUGGACUGACAUCGAAAGGAUGGCAGAACCAGAAGGGACUGGGC	29.9 nM	56.2 nM	–	–
UUACCCUCAGUAAGGAUAUCUUUAUCUGCUGAUUUAGAGAAGGUACAUGAGGAUCACCCAUGUGCGAUUGGGCA	80.3 nM	501 nM	–	–
UUUGUGUCAGGAUAUGAGUAGUAGAACAAUAGUACUACUACUCAGAAGGGACAUGAGGAUCACCCAUGUUCCUC	19.3 nM	88.3 nM	–	–
GAAAGAAAUCCAACAUGAGGAUCACCCAUGUUAGGCCAGUGGCAGGAUAUGGUGGGACUGAUGCACCAGAAGGGUCAGGUGGGC	–	–	17.9 nM	10 nM
GCUGGACGAGGAUAUGCAAUCGUGCUUCGGCACGUAAGAUCACAUGAGGAUCACCCAUGUAGAAGGUGUCCAGC	17.9 nM	30.2 nM	–	–
AACCUAUUACAGAAGGCCAGCUACAUGAGGAUCACCCAUGUCGAGUCAUGGAGGAUAUGUAGUAAUUCACUCACAGAUGAGUAC	–	–	28.9 nM	5.78 nM
ACUGCUCGAGGAUAUACAUGAGGAUCACCCAUGUAACCCAGAAGCACGGCCUCAGGAUGUAGAAGGCGACGCAA	13.1 nM	13.2 nM	–	–
GGAUGACAAAGUCAUCCUUAACGAACAUGAGGAUCACCCAUGUAGGAUAUGCUACUCAAAGAGUAGCAGAAGGACAUGUGUCUU	31.1 nM	159 nM	–	–
AAAUUAAGAAGAGGAUAUUGACAUGAGGAUCACCCAUGUAUUUGGGAGUGUUUACUGAAUUCUUACGAGAAGGCUUACGAACUU	–	190 nM	–	–
AGUAACAGAGGAUAUACUAUUUUAUGUAUUUAUUAUUUUGAACAUGAGGAUCACCCAUGUAGAAGGCUGAAUAA	27.1 nM	22 nM	–	–
GUUCUCGGAGGAUAUACACAGUGAGAACCCGCGCAAGCGGGACAUGAGGAUCACCCAUGUAGAAGGUCGAGCAA	70.2 nM	170 nM	–	–
AGCAUGUAAGGAUAUGCAACACGACGUUCAAUCGUCGUGCCGCAGAAGGUACAUGAGGAUCACCCAUGUGCUCC	104 nM	129 nM	–	–
GCCGGUUCCCUAGGAUAUGUACAUGAGGAUCACCCAUGUGCCUCUAGAGCCGGAACAGGGCAUGUACAGAAGGAGGGUCGACCC	–	8.03 nM	–	–
AGUCUCACUGAAGGAUAUGCAGGGUUUCAAGGGUUUCCUGCGACAUGAGGAUCACCCAUGUAAAUGCAGAAGGUCAGGACCCAA	6.63 nM	32.8 nM	–	–
